Measurements from different studies.
Compare with care: the assays were run in different laboratories.

NCC(=O)Nc1ccccc1/N=c1\cc(-c2ccc3c(c2)OCCO3)oc2ccccc12 — inhibition (MOLM-13; cell growth or viability, CCK-8; 1 µM): -2.55%
CC(=O)O[C@H]1C(=O)[C@@]2(C)[C@H]([C@H](OC(=O)c3ccccc3)[C@]3(O)C[C@H](OC(=O)[C@H](O)[C@@H](NC(=O)c4ccccc4)c4ccccc4)C(C)=C1C3(C)C)[C@]1(OC(C)=O)CO[C@@H]1C[C@@H]2O — viability (CHP-212; cell growth or viability, SRB; 10 µM): 5.97%
C(=N\Nc1cc(N/N=C/c2cccc3cccnc23)ncn1)/c1cccc2cccnc12 — IC50 (Bel-7402; cell growth or viability, MTT; 48 h): 17.6 µM
NCCC(=O)Nc1ccccc1/N=c1\cc(-c2ccc3c(c2)OCO3)oc2ccccc12 — inhibition (MOLM-13; cell growth or viability, CCK-8; 1 µM): 2.07%
COc1cccc2c1C(=O)c1c(O)c3c(c(O)c1C2=O)C[C@@](O)(C(=O)CO)C[C@@H]3O[C@H]1C[C@H](N)[C@H](O)[C@H](C)O1 — viability (CHP-212; cell growth or viability, SRB; 41.15 nM): 50.8%
O=C(N[C@@H](CSCc1ccccc1)C(=O)NO)c1ccccc1 — IC50 (NCI-H1573; cell growth or viability, MTT; 48 h): 11.3 µM
CCCCCCCCCCCCCCCCCCOc1ccc(CC(=O)OCC[N+]2(C)CCOCC2)cc1 — inhibition (NCI-H23; cell growth or viability, SRB; 10 µM): 5.91%
C[C@@H]1COCCN1c1cc(C2([S@](C)(=N)=O)CC2)nc(-c2cc[nH]c3nccc2-3)n1 — IC50 (CT26; cell growth or viability, ATP luminescence; 24 h): 27.6 µM
COC(=O)[C@H]1[C@@H](O)[C@@]2(O)c3c(OC)cc(O[C@@H]4O[C@@H]([C@H](O)CO)CO[C@H]4OC)cc3O[C@@]2(c2ccc(OC)cc2)[C@@H]1c1ccccc1 — IC50 (C6661; cell growth or viability, MTS; 48 h): 0.007 µM
COc1ncnc(C2CC2)c1-c1ncc2cnn(Cc3ccc(-c4nc(C(F)(F)F)cn4C(C)C)cc3)c2n1 — viability (CHP-212; cell growth or viability, SRB; 12.5 µM): 85.3%
Nc1nc2ccc(-c3c/c(=N\c4ccccc4NC(=O)C4CCNC4)c4ccccc4o3)cc2o1 (stereo not drawn) — inhibition (MOLM-13; cell growth or viability, CCK-8; 1 µM): 41.4%
Cc1c(Cl)c(=O)oc2cc(OCCCCSC#N)ccc12 — GI50 (SW1573; cell growth or viability, SRB): 5.8 µM
CCCCCCCCCCCCCCCCCCOc1ccccc1CC(=O)OCC[N+]1(C)CCOCC1 — inhibition (NCI-H23; cell growth or viability, SRB; 10 µM): 33.5%
CC(C)C[C@H](NC(=O)[C@H](Cc1ccccc1)NC(=O)c1cnccn1)B(O)O — viability (CHP-212; cell growth or viability, SRB; 0.3704 µM): 88%
CCCCCCCCCCCCCCCCCCOc1ccc(CC(=O)OCC[N+](C)(C)C)cc1 — inhibition (NCI-H23; cell growth or viability, SRB; 10 µM): 6.67%
O=c1[nH]cc(F)c(=O)[nH]1 — IC50 (Bel-7402; cell growth or viability, MTT; 48 h): 15.8 µM
O=C(C[C@@H](C(F)F)n1ccc(F)n1)N1CCC(O)(Cn2cnc3c(cnn3-c3ccc(F)cc3)c2=O)CC1 — viability (CHP-212; cell growth or viability, SRB; 82.3 nM): 47.2%
CC(C)(C)[C@H](N)C(=O)Nc1ccccc1/N=c1\cc(-c2ccc3c(c2)OCO3)oc2ccccc12 — inhibition (MOLM-13; cell growth or viability, CCK-8; 1 µM): 4.05%
O=C(O[C@@H]1COC(=O)c2cc(O)c(O)c(O)c2-c2c(cc(O)c(O)c2O)C(=O)O[C@H]1[C@@H]1OC(=O)c2cc(O)c(O)c(O)c2-c2c(O)c(O)c(O)c3c2C(=O)O[C@H]1[C@@H]3O)c1cc(O)c(O)c(O)c1 — inhibition (SIM-A9; NO release, inhibitor, Griess; 10.7 µM, LPS-stimulated): 52%
CCCCCCCCCCCCCCCCCCOc1cccc(CC(=O)OCC[N+]2(C)CCOCC2)c1 — inhibition (NCI-H23; cell growth or viability, SRB; 10 µM): 4.14%
C(=N\Nc1cc(N/N=C/c2cccc3cccnc23)nc(-c2ccccc2)n1)/c1cccc2cccnc12 — IC50 (Bel-7402; cell growth or viability, MTT; 48 h): 11.1 µM
[NH2][Pt]([NH2])([Cl])[Cl] — GI50 (SW1573; cell growth or viability, SRB): 2.7 µM
COc1ccc2oc(-c3ccc4nc(N)oc4c3)c/c(=N\c3ccccc3NC(=O)CCN)c2c1 — inhibition (MOLM-13; cell growth or viability, CCK-8; 1 µM): 61.4%
N#CSCc1cc(=O)oc2cc(O)ccc12 — GI50 (SW1573; cell growth or viability, SRB): 5.5 µM
CCCCCCCCCCCCCCCCCCOc1cccc(CC(=O)OCCC[N+](C)(C)C)c1 — inhibition (NCI-H23; cell growth or viability, SRB; 10 µM): 24.1%
CNCc1ccc(-c2cc(-c3nc(-c4ccc(S(=O)(=O)C(C)C)cc4)cnc3N)on2)cc1 — IC50 (CT26; cell growth or viability, ATP luminescence; 24 h): 3.05 µM
N[C@@H](CO)C(=O)Nc1ccccc1/N=c1\cc(-c2ccc3c(c2)OCO3)oc2ccccc12 — inhibition (MOLM-13; cell growth or viability, CCK-8; 1 µM): 8.02%
CCCCCCCCCCCCCCCCCCOc1cccc(CC(=O)OCC[N+](CC)(CC)CC)c1 — inhibition (NCI-H23; cell growth or viability, SRB; 10 µM): 64.3%
NCCC(=O)Nc1ccccc1/N=c1\cc(-c2ccc3nc(N)oc3c2)oc2cc(O)ccc12 — inhibition (MOLM-13; cell growth or viability, CCK-8; 1 µM): 3.71%
CCCCCCCCCCCCCCCCCCOc1ccc(CC(=O)OCC[N+](CC)(CC)CC)cc1 — inhibition (NCI-H23; cell growth or viability, SRB; 10 µM): 39.5%
C(=N\Nc1cc(N/N=C/c2ccc3ccccc3n2)ncn1)/c1ccc2ccccc2n1 — IC50 (Bel-7402; cell growth or viability, MTT; 48 h): 34 µM
COc1ccc2/c(=N/c3ccccc3NC(=O)[C@H](C)N)cc(-c3ccc4c(c3)OCCO4)oc2c1 — inhibition (MOLM-13; cell growth or viability, CCK-8; 1 µM): 6.88%
CCCCCCCCCCCCCCCCCCOc1ccccc1CC(=O)OCC[N+](CC)(CC)CC — inhibition (NCI-H23; cell growth or viability, SRB; 10 µM): 86.9%
